Assay results: ChEMBL document CHEMBL1147117, “Novel synthetic antimicrobial peptides against Streptococcus mutans” (2007)
Where a SMILES comes first, the peptide text is derived from it.

What was measured:
Type in all cases: functional
[1] = test system: Streptococcus mutans; experiment: Antibacterial activity against Streptococcus mutans after 16 to 20 hrs
Method in brief: (§1)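 Broth microdilution in TH broth or Veillonella medium. Overnight cultures grown to OD600 0.75 to 0.8 were diluted to 1 x 10^5 CFU/ml. Peptide was serially diluted 1:2 from 500 or 512 µg/ml down to 1.95 or 2 µg/ml, with a methanol solvent control. Incubation was 16 to 20 h at 37°C, anaerobic, without shaking. MIC was read visually as the last clear well. Run in triplicate.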

[2] = test system: Veillonella atypica; experiment: Antibacterial activity against Veillonella atypica PK1910 after 16 to 20 hrs; method in brief: as §1
[3] = test system: Lacticaseibacillus casei; experiment: Antibacterial activity against Lactobacillus casei ATCC 4646 after 16 to 20 hrs; method in brief: as §1
[4] = test system: Streptococcus mitis; experiment: Antibacterial activity against Streptococcus mitis ATCC 903 after 16 to 20 hrs; method in brief: as §1
[5] = test system: Streptococcus sanguinis; experiment: Antibacterial activity against Streptococcus sanguinis NY101 after 16 to 20 hrs; method in brief: as §1
[6] = test system: Streptococcus gordonii; experiment: Antibacterial activity against Streptococcus gordonii Challis DL1 after 16 to 20 hrs; method in brief: as §1
[7] = test system: Streptococcus mutans; experiment: Bactericidal activity against Streptococcus mutans UA159 assessed as time required to kill 3 log10 of recoverable CFU/ml at 25 ug/ml relative to untreated control
Method in brief: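 Time-kill assay. Overnight UA159 cultures were diluted in medium to 0.5 x 10^6 to 1 x 10^6 CFU/ml and exposed to 25 µg/ml peptide. At each time point a 10-µl aliquot was diluted 1:50 into growth medium and plated on TH agar; whole 1-ml samples were plated when survivors were below 3,000 CFU/ml. TC is the time for survivors to fall 3 log10 below untreated CFU/ml. Repeated 3 to 5 times.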

Compound	MIC [1] [µg/mL]	other results
Cl.N=C(N)NCCC[C@H](NC(=O)[C@H](CCCNC(=N)N)NC(=O)[C@@H](N)CCCNC(=N)N)C(=O)N[C@@H](CCCCN)C(=O)N[C@@H](Cc1c[nH]c2ccccc12)C(=O)N[C@@H](Cc1c[nH]c2ccccc12)C(=O)N[C@@H](CCCCN)C(=O)O (H-RRRKWWK-OH)	125	
H-AKRLLKVLKRF-NH2	16	
H-AQAAHQAAHAAHQF-NH2	> 125	
H-AQAAKQAAKAAKQF-NH2	> 125	
H-ATHLLHALQRF-NH2	> 250	
H-FHYFWHWFHRF-NH2	125	
H-FKKFWKWFRRF-NH2	8	MIC [2]: 16 µg/mL; MIC [3]: 32 µg/mL; MIC [4]: 32 µg/mL; MIC [5]: 32 µg/mL; MIC [6]: 32 µg/mL
H-FKKFWKWFRRFGGGRWRRLLKKLHHLLH-NH2	16	
H-FKKFWKWFRRFGGGRWRWRWF-NH2	4	MIC [2]: 8 µg/mL; MIC [3]: 8 µg/mL; MIC [4]: 64 µg/mL; MIC [5]: 16 µg/mL; MIC [6]: 32 µg/mL
H-FKTFLKWLHRF-NH2	24	
H-FKTFLQWLHRF-NH2	16	
H-IKQLLHFFQRF-NH2	24	MIC [2]: 64 µg/mL; MIC [3]: 32 µg/mL; MIC [4]: 64 µg/mL; MIC [5]: 64 µg/mL; MIC [6]: 32 µg/mL
H-IKQLLHFFQRFGGGRWRRLLKKLHHLLH-NH2	16	
H-IKQLLHFFQRFGGGRWRWRWF-NH2	4	MIC [2]: 8 µg/mL; MIC [3]: 16 µg/mL; MIC [4]: 64 µg/mL; MIC [5]: 16 µg/mL; MIC [6]: 32 µg/mL
H-IKTLLHFFQRF-NH2	32	
H-KLAENVKEILR-NH2	> 250	
H-KLAQKVKRVLR-OH	> 125	
H-KLFKRWKHLFR-OH	31.2	
H-KLKKLLKHLHHLLH-NH2	8	
H-KLKKLLKKLKKLLK-OH	8	
H-KLKKLLKRWRRWWR-OH	8	
H-KLLQTFKQIFR-OH	> 250	
H-KLLQTFNQIFR-OH	> 125	
H-KLVEQLKEIFR-OH	> 250	
H-KLVQQLKNIFR-OH	> 125	

Compound	MIC [1] [µg/mL]	other results
H-LKLLKKLLKLLKKF-NH2	8	
H-LKQFVHFIHRF-NH2	32	
H-LKQFVKFIHRF-NH2	24	
H-LKRFLKWFKRF-NH2	8	MIC [2]: 32 µg/mL; MIC [3]: 16 µg/mL; MIC [4]: 64 µg/mL; MIC [5]: 16 µg/mL; MIC [6]: 32 µg/mL
H-LKRFLKWFKRFGGGRWRWRWF-NH2	4	MIC [2]: 8 µg/mL; MIC [3]: 16 µg/mL; MIC [4]: 64 µg/mL; MIC [5]: 16 µg/mL; MIC [6]: 64 µg/mL
H-LQLLKQLLKLLKQF-NH2	8	
H-LYHFLHWFQRF-NH2	125	
H-RALHEAKEALK-OH	> 250	
H-RALKRIKHVLK-OH	> 125	
H-RILKELKNLFK-OH	> 250	
H-RLLKRFKHLFK-OH	31.2	
H-RRRFWWR-OH	31.2	
H-RRRKWWK-OH	250	
H-RRRRWWK-OH	125	
H-RRRRWWW-OH	16	
H-RRRWWWF-NH2	4	Time [7]: 220 min; MIC [2]: 64 µg/mL; MIC [3]: 16 µg/mL; MIC [4]: 32 µg/mL; MIC [5]: 16 µg/mL; MIC [6]: 32 µg/mL
H-RRRWWWFASASARRRWWWF-NH2	32	Time [7]: 480 min
H-RRRWWWFGGGRRRWWWF-NH2	16	Time [7]: 270 min
H-RRRWWWFPSGSPRRRWWWF-NH2	32	Time [7]: 420 min
H-RRRWWWFRRRWWWF-NH2	16	Time [7]: 60 min
H-RRRWWWK-OH	31.2	
H-RRRWWWR-OH	32	
H-RRWKRRK-OH	500	
H-RRWWRRF-NH2	4	
H-RRWWRRK-OH	125	

Compound	MIC [1] [µg/mL]	other results
H-RRWWRRW-OH	16	
H-RVLNQVKQILK-OH	> 125	
H-RVLQEIKQILK-OH	> 250	
H-RWRKRWK-OH	125	
H-RWRRLLKKLHHLLH-NH2	8	MIC [2]: 4 µg/mL; MIC [3]: 16 µg/mL; MIC [4]: 32 µg/mL; MIC [5]: 16 µg/mL; MIC [6]: 16 µg/mL
H-RWRRLLKKLHHLLHGGGFKKFWKWFRRF-NH2	4	MIC [2]: 8 µg/mL; MIC [3]: 8 µg/mL; MIC [4]: 32 µg/mL; MIC [5]: 16 µg/mL; MIC [6]: 16 µg/mL
H-RWRRLLKKLHHLLHGGGIKQLLHFFQRF-NH2	16	
H-RWRRWWRHFHHFFH-NH2	8	
H-RWRWRWF-NH2	125	Time [7]: 220 min; MIC [2]: 64 µg/mL; MIC [3]: 32 µg/mL; MIC [4]: 32 µg/mL; MIC [5]: 32 µg/mL; MIC [6]: 32 µg/mL
H-RWRWRWFASASARWRWRWF-NH2	16	Time [7]: 45 min
H-RWRWRWFGGGFKKFWKWFRRF-NH2	4	MIC [2]: 8 µg/mL; MIC [3]: 8 µg/mL; MIC [4]: 64 µg/mL; MIC [5]: 8 µg/mL; MIC [6]: 16 µg/mL
H-RWRWRWFGGGIKQLLHFFQWRF-NH2	8	
H-RWRWRWFGGGLKRFLKWFKRF-NH2	8	MIC [2]: 16 µg/mL; MIC [3]: 8 µg/mL; MIC [4]: 64 µg/mL; MIC [5]: 16 µg/mL; MIC [6]: 32 µg/mL
H-RWRWRWFGGGRWRWRWF-NH2	16	Time [7]: 90 min
H-RWRWRWFPSGSPRWRWRWF-NH2	32	Time [7]: 270 min
H-RWRWRWFRWRWRWF-NH2	16	Time [7]: 50 min
H-RWRWRWK-OH	32	
H-RWRWRWR-OH	32	
H-TILQSLKNIFK-OH	> 125	
H-VKKLAKLVRRF-NH2	16	
H-VKNLAELVHRF-NH2	> 250	
H-VKQLLKIFNRF-NH2	32	
H-VKTLLHIFQRF-NH2	31.2	
H-YLFQTWQHLFR-OH	> 125	
H-YLLTEFQHLFK-OH	> 125	
